The subject of one series is KG1a cells. The series can be described thus: MTT cytotoxicity assay, KG1a. The format is cell-based, human. Conditions: for IC50: Homo sapiens, KG-1a, 72 h, read-out: IC50 KG1a. Put shortly: (§1)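 Exponentially growing leukaemia lines were seeded at 1 × 10⁴ cells/well in supplemented RPMI 1640. After 24 h, test compounds were added over a concentration range for 72 h, with adriamycin as positive control. MTT (5 mg/ml stock) was added for 4 h. Plates were spun at 2000 rpm for 20 min, the supernatant replaced by DMSO, and absorbance read at 570 nm. IC50 was fitted; each value is the mean of three independent experiments.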
On the technique in general: Formazan colour is commonly taken as a measure of viable cells.

A further series concerns HL-60 cells. The series can be described thus: MTT cytotoxicity assay, HL-60. The note with it: Homo sapiens, HL-60, 72 h, read-out: IC50 HL-60. Format: cell-based. In a few lines: as §1
The conditions of series [1]: cited from earlier work.
For series [2] the following is noted: cited from earlier work. This is another data set of the same source.

Usually IC50 stands for the concentration that inhibits the measured activity by half.

Turning to `COc1cccc2c1C(=O)c1c(O)c3c(c(O)c1C2=O)C[C@@](O)(C(=O)CO)C[C@@H]3O[C@H]1C[C@H](N)[C@H](O)[C@H](C)O1` [ADR, adriamycin], the IC50 in the series on KG1a cells came out at 750 ± 50 nM; with HL-60 cells, 22 ± 5 nM. Also, the “drop of activity against KG1a than that against HL-60” value with KG1a cells (ratio of IC50 values) was found to be 34 folds.
As for `C=C1C(=O)O[C@H]2[C@H]1CC/C(C)=C/CC[C@@]1(C)O[C@@H]21` [PTL, Parthenolide], the solubility result in series [1] was “poor solubility”. Further, the results for the IC50 in the series with KG1a cells and in the series on HL-60 cells were 6100 ± 1800 nM and 3800 ± 1200 nM, respectively. For the same compound, in series [2], the “stability in acidic and basic conditions” value was “instability in both acidic and basic conditions”.
